Values after ≈ are worked out from the molar mass of the structure shown. *1 amine or outer side, *2 acyl side, *3 side chain or, on linkers, in order; H or OH if unused. Where a SMILES comes first, the peptide text is derived from it. Bridges are numbered along the chain shown (N, C = ends). [ ]: non-standard residue; d: D form. The star is where a group is joined. X1 = O=C1C[C@@H](C(=O)[*:2])N([*:1])C[C@H]1CS[C@@H]1CN2CCC1CC2; NMePhe(4-NMe2) = CN[C@@H](Cc1ccc(N(C)C)cc1)C(=O)O; Picolinoyl(3-OH) = O=C(c1ncccc1O)*; Phg = N[C@H](C(=O)O)c1ccccc1; dAbu = CC[C@@H](N)C(=O)O
Assays:
[1] = test system: Enterococcus sp.; assay: Antibacterial activity was determined against clinically isolated vancomycin-A resistant enterococci (VRE) strains (33 strains); format: functional
[2] = test system: Enterococcus sp.; assay: Antibacterial activity was determined against clinically isolated vancomycin-B resistant enterococci (VRE) strains (10 strains); format: functional
[3] = test system: Staphylococcus aureus; assay: Antibacterial activity was determined against clinically isolated Levofloxacin-methicillin resistant Staphylococcus aureus (LVFX-r MRSA) strains (74 strains); format: functional
[4] = test system: Streptococcus pneumoniae; assay: Antibacterial activity was determined against clinically isolated penicillin resistant Streptococcus pneumoniae (PRSP) strains (50 strains); format: functional
[5] = test system: Staphylococcus aureus; assay: Antibacterial activity was determined against clinically isolated Levofloxacin-methicillin resistant Staphylococcus aureus (LVFX-r MRSA) strains (74 strains); Range= 0.5-128 ug/mL; format: functional
Outline: (§1)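 Twofold broth microdilution in Mueller–Hinton broth, inoculum about 10^5 CFU per well. Plates incubated 18 h at 37 °C. MIC taken as the lowest concentration preventing visible growth. Organisms were clinical resistant Gram-positive isolates.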

[6] = test system: Escherichia coli; assay: Antibacterial activity was determined against Escherichia coli NIHJ strain after incubation at 37 degrees C for 18 h; format: functional
[7] = test system: Enterococcus faecalis; assay: Antibacterial activity was determined against Enterococcus faecalis ATCC 19433 strain after incubation at 37 degrees C for 18 h; format: functional; settings: ATCC 19433, 18 h
[8] = test system: Klebsiella pneumoniae; assay: Antibacterial activity was determined against Klebsiella pneumoniae type II strain after incubation at 37 degrees C for 18 h; format: functional
[9] = test system: Pseudomonas aeruginosa; assay: Antibacterial activity was determined against Pseudomonas aeruginosa PAO1 strain after incubation at 37 degrees C for 18 h; format: functional
[10] = test system: Staphylococcus epidermidis; assay: Antibacterial activity was determined against Staphylococcus epidermis 56500 strain after incubation at 37 degrees C for 18 h; format: functional
[11] = test system: Staphylococcus aureus; assay: Antibacterial activity was determined against Staphylococcus aureus FDA 209-P strain after incubation at 37 degrees C for 18 h; format: functional
[12] = test system: Streptococcus pyogenes; assay: Antibacterial activity was determined against Streptococcus pyogenes G-36 strain after incubation at 37 degrees C for 18 h; format: functional
[13] = test system: Streptococcus pneumoniae; assay: Antibacterial activity was determined against Streptococcus pneumoniae J-24 strain after incubation at 37 degrees C for 18 h; format: functional
[14] = Mortality was determined after 50 mg/kg dose administered intravenously to 5-week old male mice at a speed of 0.2 mL/min counted on day 7 for total 5 mice; format: ADME, organism-based; design: dose 50 mg/kg, route intravenous; settings: mouse, in vivo, iv
Outline: (§2)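 Male Slc:ddY mice, 5 weeks old. Compound dissolved in 0.1 N NaOH in saline at varied concentrations and given as a single IV injection at 0.2 mL/min, total volume 10 mL/kg body weight. Deaths counted on day 7 and reported as dead/tested.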

[15] = test system: Streptococcus mitis; assay: Antibacterial activity was determined against Streptococcus mitis IID685 strain after incubation at 37 degrees C for 18 h; format: functional
[16] = Mortality was determined after 100 mg/kg dose administered intravenously to 5-week old male mice at a speed of 0.2 mL/min counted on day 7 for total 2 mice; format: ADME, organism-based; design: dose 100 mg/kg, route intravenous; settings: mouse, in vivo, iv; outline: as §2
[17] = Mortality was determined after 150 mg/kg dose administered intravenously to 5-week old male mice at a speed of 0.2 mL/min counted on day 7 for total 2 mice; format: ADME, organism-based; design: dose 150 mg/kg, route intravenous; settings: mouse, in vivo, iv; outline: as §2
[18] = test system: Streptococcus pneumoniae; assay: Antibacterial activity was determined against clinically isolated penicillin resistant Streptococcus pneumoniae (PRSP) strains (50 strains); Range= 1-4; format: functional
[19] = test system: Enterococcus sp.; assay: Antibacterial activity was determined against clinically isolated vancomycin-A resistant Enterococci (VRE) strains (33 strains); format: functional; outline: as §1
[20] = test system: Enterococcus sp.; assay: Antibacterial activity was determined against clinically isolated vancomycin-B resistant Enterococci (VRE) strains (10 strains); format: functional; outline: as §1

Structure (SMILES)	MIC50 [1] [µg/mL]	MIC90 [1] [µg/mL]	MIC50 [2] [µg/mL]	MIC90 [2] [µg/mL]	MIC50 [3] [µg/mL]	MIC90 [3] [µg/mL]	MIC50 [4] [µg/mL]	MIC90 [4] [µg/mL]	further results
CC(=O)NCC1CN(c2ccc(N3CCOCC3)c(F)c2)C(=O)O1 (single isomer, unassigned) [LINEZOLID]	2 (≈ 5.93 µM)	2 (≈ 5.93 µM)	2 (≈ 5.93 µM)	2 (≈ 5.93 µM)	2 (≈ 5.93 µM)	2 (≈ 5.93 µM)	0.5 (≈ 1.48 µM)	0.5 (≈ 1.48 µM)	
CC(=O)N[C@@H]1[C@H](Oc2c3cc4cc2Oc2ccc(cc2Cl)[C@@H](O[C@@H]2O[C@@H](CO)[C@@H](O)[C@H](O)[C@@H]2NC(C)=O)[C@@H]2NC(=O)[C@H](NC(=O)[C@@H]4NC(=O)[C@H]4NC(=O)[C@@H](Cc5ccc(c(Cl)c5)O3)NC(=O)[C@H](N)c3ccc(O)c(c3)Oc3cc(O)cc4c3)c3ccc(O)c(c3)-c3c(O[C@H]4O[C@H](CO)[C@@H](O)[C@@H](O)[C@@H]4O)cc(O)cc3[C@@H](C(=O)O)NC2=O)O[C@@H](CO)[C@@H](O)[C@@H]1O	32 (≈ 18.1 µM)	64 (≈ 36.2 µM)	1 (≈ 0.566 µM)	2 (≈ 1.13 µM)	0.5 (≈ 0.283 µM)	1 (≈ 0.566 µM)	0.25 (≈ 0.141 µM)	0.5 (≈ 0.283 µM)	
CCN(CC)CCS(=O)(=O)[C@@H]1CCN2C(=O)c3coc(n3)CC(=O)C[C@H](O)/C=C(C)/C=C/CNC(=O)/C=C/[C@@H](C)[C@@H](C(C)C)OC(=O)[C@@H]12.CC[C@H]1NC(=O)[C@@H](NC(=O)c2ncccc2O)[C@@H](C)OC(=O)[C@H](c2ccccc2)NC(=O)[C@@H]2CC(=O)[C@H](CS[C@@H]3CN4CCC3CC4)CN2C(=O)[C@H](Cc2ccc(N(C)C)cc2)N(C)C(=O)[C@@H]2CCCN2C1=O [QUINUPRISTIN/DALFOPRISTIN] ({Picolinoyl(3-OH)}-T[dAbu]P[NMePhe(4-NMe2)][X1][Phg]; ester 1-C)	0.5	8	0.5	8	0.5	0.5	1	1	
C[C@H]1COc2c(N3CCN(C)CC3)c(F)cc3c(=O)c(C(=O)O)cn1c23.C[C@H]1COc2c(N3CCN(C)CC3)c(F)cc3c(=O)c(C(=O)O)cn1c23.O [LEVOFLOXACIN]									MIC [5]: 128 µg/mL
NCC[C@H](O)C(=O)N[C@@H]1C[C@H](N)[C@@H](O[C@H]2O[C@H](CN)CC[C@H]2N)[C@H](O)[C@H]1O[C@H]1O[C@H](CO)[C@@H](O)[C@H](N)[C@H]1O [ARBEKACIN]	16 (≈ 29 µM)	64 (≈ 116 µM)	32 (≈ 57.9 µM)	> 128	8 (≈ 14.5 µM)	32 (≈ 57.9 µM)	16 (≈ 29 µM)	32 (≈ 57.9 µM)	
Cc1c(N2C[C@H](F)[C@@H](C3(N)CC3)C2)c(F)c(N)c2c(=O)c(C(=O)O)cn([C@@H]3C[C@@H]3F)c12									MIC [6]: ≤ 3 ng/mL; MIC [7]: 0.013 µg/mL (≈ 0.0298 µM); MIC [8]: 0.013 µg/mL (≈ 0.0298 µM); MIC [9]: 0.2 µg/mL (≈ 0.458 µM); MIC [10]: ≤ 3 ng/mL; MIC [11]: ≤ 3 ng/mL; MIC [12]: ≤ 3 ng/mL; MIC [13]: ≤ 3 ng/mL; Dead [14]: 0; MIC [15]: ≤ 3 ng/mL; Dead [16]: 2; Dead [17]: 2
CC1(C)S[C@@H]2[C@H](NC(=O)Cc3ccccc3)C(=O)N2[C@H]1C(=O)O [PENICILLIN G]									MIC [18]: 4 µg/mL (≈ 12 µM)
CO/N=C1\CN(c2nc3c(cc2F)c(=O)c(C(=O)O)cn3C2CC2)CC1CN (centres undefined) [GEMIFLOXACIN]					2 (≈ 5.14 µM)	32 (≈ 82.2 µM)	0.03 (≈ 0.077 µM)	0.06 (≈ 0.154 µM)	MIC50 [19]: 4 µg/mL (≈ 10.3 µM); MIC90 [19]: 32 µg/mL (≈ 82.2 µM); MIC50 [20]: 1 µg/mL (≈ 2.57 µM); MIC90 [20]: 2 µg/mL (≈ 5.14 µM)
